# Screening data: PubChem, Sanford-Burnham Center for Chemical Genomics
# SENP7 inh: inhibitors of human SENP7 protease; Q9BQF6; recombinant SENP7, Z-RLRGG-aminoluciferin luminescence, 40 min; inhibition, % at 5 µM; 330,000 tested, 1.5% active;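 active = inhibition above about 50% at the single test dose, limit read from the data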
# SENP8 block-1: blocks human SENP8 cleavage of Nedd8 substrate; 360,000 tested, 0.64% active; inhibition, % at 20 µM; recombinant SENP8, Nedd8 substrate fluorescence; in the data active = inhibition mostly above about 40%, no sharp cut-off; inactive = mostly below about 27%
# SENP8 block-2: inhibitors of human SENP8 protease | Q96LD8 | purified SENP8, Z-RLRGG-aminoluciferin cleavage, luminescence | inhibition, % at 10 µM | 330,000 tested, 1.2% active | AID 2540; in the data active = inhibition above about 50%
# SENP1 FRET inh: SENP1 (human) catalytic domain inhibition; Q9P0U3; 360,000 tested, 0.21% active; AID 624204; inhibition, % at 10 µM; recombinant SENP1 catalytic domain, CyPet-SUMO1-YPet FRET cleavage;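 active = inhibition at least 30% at 10 µM, raw YFP signal under a set limit, fluorescence ratio 0.5 to 1.5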
#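 Material – human SENP1 catalytic domain · Input – SENP1 enzyme, 20 pM final · Compound dosing – single concentration of 10 µM compound, 0.5% DMSO final · Timing – enzyme reaction for 50 min at room temperature, dark · Measured by – FRET fluorescence in CFP and YFP emission channels · Control set – no-enzyme wells low, DMSO-plus-enzyme wells high control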
# SENP6 block: inhibitors of human SENP6 protease | Recombinant SENP6 catalytic domain, aminoluciferin luminescence | inhibition, % at 10 µM | 330,000 tested, 1.8% active | AID 2599;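 active = inhibition above about 50% at the single tested dose, limit read from the data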
# Target sequence (Q9GZR1 628-1112 limits assumed): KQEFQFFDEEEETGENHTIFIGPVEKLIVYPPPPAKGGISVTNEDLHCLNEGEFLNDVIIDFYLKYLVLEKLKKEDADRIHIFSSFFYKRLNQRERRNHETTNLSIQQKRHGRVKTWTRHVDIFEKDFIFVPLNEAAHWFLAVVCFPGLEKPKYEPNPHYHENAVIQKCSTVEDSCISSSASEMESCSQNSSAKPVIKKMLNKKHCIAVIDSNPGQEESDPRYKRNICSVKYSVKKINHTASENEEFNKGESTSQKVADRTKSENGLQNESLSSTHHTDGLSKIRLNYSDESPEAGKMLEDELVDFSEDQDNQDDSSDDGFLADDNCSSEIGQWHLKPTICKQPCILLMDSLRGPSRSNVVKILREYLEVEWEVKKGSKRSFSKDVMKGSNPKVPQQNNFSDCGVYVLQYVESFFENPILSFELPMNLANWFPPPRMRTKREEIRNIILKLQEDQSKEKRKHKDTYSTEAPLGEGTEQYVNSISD
# SENP8 confirm: confirmation of human SENP8 protease inhibitors | Recombinant SENP8, Z-RLRGG-aminoluciferin luminescence, 60 min | inhibition, % at 12.5 µM | 6,200 tested, 40% active | AID 488912 | shares compounds with SENP7 inh;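 active = mean inhibition across replicates above about 50%, limit read from the data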
# SENP6 confirm: human SENP6 inhibition, confirmed; inhibition, % at 12.5 µM; shares compounds with SENP7 inh; recombinant SENP6, Z-RLRGG-aminoluciferin luminescence; AID 488915; 6,200 tested, 58% active
# SENP7 confirm: human SENP7 inhibition, confirmed; inhibition, % at 12.5 µM; AID 488917; shares compounds with SENP7 inh; recombinant SENP7, Z-RLRGG-aminoluciferin luminescence, 40 min; 6,200 tested, 69% active
# Casp3 SENP sel: selectivity test for SENP inhibitors: human caspase-3 inhibition. shares compounds with SENP7 inh. purified caspase-3, Z-DEVD-aminoluciferin luminescence, 60 min. inhibition, % at 12.5 µM. 6,200 tested, 60% active. AID 488918;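 active = mean inhibition above about 50%, limit read from the data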
# Target sequence (P42574 28-227 limits assumed): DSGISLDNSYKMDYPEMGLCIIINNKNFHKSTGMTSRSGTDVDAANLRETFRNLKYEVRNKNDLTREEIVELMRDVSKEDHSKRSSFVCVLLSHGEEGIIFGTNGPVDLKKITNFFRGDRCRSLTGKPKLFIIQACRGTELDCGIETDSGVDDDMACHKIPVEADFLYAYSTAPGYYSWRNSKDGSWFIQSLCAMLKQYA
# Luc interf: interferes with luciferase luminescence in SENP counter-screen | shares compounds with SENP7 inh | Pre-incubated SENP8/Z-RLRGG-aminoluciferin, luciferase luminescence interference | inhibition, % at 12.5 µM | 6,200 tested, 39% active | AID 488919;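 active = mean inhibition above about 50% when retested at one dose, limit read from the data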
# Hits are given with their value; – = inactive; · = not tested or not shown. Only some compounds are listed: those with a hit (about 2.5% of all), similar ones and a draw of the others.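 The calls were made as follows, unless noted: active = mean inhibition above about 50% in the one-dose retest (limit read from the data); inactive = the rest.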
SMILES,SENP7 inh,SENP8 block-1,SENP8 block-2,SENP1 FRET inh,SENP6 block,SENP8 confirm,SENP6 confirm,SENP7 confirm,Casp3 SENP sel,Luc interf
CCO/C=C1/C(=O)N(Cc2ccccc2)C(=O)c2ccccc21,81.0,–,89.7,–,94.4,81.7,96.6,85.8,97.7,–
COc1ccc(C(=O)c2ccc(OC)c(Br)c2)cc1Br,–,–,–,–,98.0,–,–,–,–,–
COc1ccc(-c2noc(Cc3cccs3)n2)cc1,–,–,–,–,50,–,–,69,–,–
COc1ccc(-c2nsc3c(N4CCCCC4C)ncnc23)cc1 (stereo not drawn),78,–,81,–,88,68,71,76,76,–
Cn1nc2sc3ccccc3n2c(=O)c1=O,–,–,–,–,–,·,·,·,·,·
COCCn1c(C)cc(C(=O)COC(=O)c2ccc(Br)o2)c1C,–,–,–,–,51,–,–,80,73,64
COc1ccc2oc(C(=O)Nc3ccccn3)c(C)c2c1,92,–,77,–,87,85,85,98,88,88
CC(C)C1COC(c2cccc3ccccc23)=N1 (stereo not drawn),92,–,89,–,96,60,92,100,85,–
CSc1ccc(/C=C(/NC(=O)c2ccccc2)C(=O)NCCN2CCOCC2)cc1,–,–,–,–,–,·,·,·,·,·
CC(C)(C)C(=O)/C=c1\s/c(=C\c2ccc(-c3ccc([N+](=O)[O-])cc3)o2)c(=O)n1CC(=O)NC(N)=O,–,–,–,–,–,·,·,·,·,·
CCOC(=O)C1(C)CCCN1C(=O)c1cc(F)ccc1C (stereo not drawn),·,–,·,–,·,·,·,·,·,·
CSc1ccc(OC2(C)CCN(Cc3ccc(C(C)C)cc3)C2)cc1 (stereo not drawn),·,–,·,–,·,·,·,·,·,·
O=C(NCc1ccc2c(c1)OCO2)C1CC(=O)N(CCc2ccc(Cl)cc2)C1 (stereo not drawn),–,–,–,–,–,·,·,·,·,·
CCCC1CCC(c2ccc(OCC)cc2)=CC1=O (stereo not drawn),–,–,–,–,65,–,–,71,–,–
Cc1ccsc1C(=O)OCC(=O)Nc1sccc1C(N)=O,67,–,–,–,–,56,58,79,67,–
Oc1ccc(C=NNc2ccccn2)c(O)c1,·,–,·,–,·,·,·,·,·,·
COc1ccc(OC)c(C(=O)c2c(C)oc3cc([N+](=O)[O-])c(O)c([N+](=O)[O-])c23)c1,–,–,–,–,–,·,·,·,·,·
Cc1cc(Cl)ccc1C(O)c1ncc(-c2ccc(C(F)(F)F)cc2)[nH]1 (stereo not drawn),·,–,·,–,·,·,·,·,·,·
COc1cccc2c1C(=O)c1c(O)c3c(c(O)c1C2=O)C[C@@](O)(C(C)=O)C[C@@H]3O[C@H]1C[C@H](N)[C@H](O)[C@H](C)O1,·,–,·,–,·,·,·,·,·,·
O=C1c2ccccc2C(=O)N1Cc1ccco1,–,–,–,–,–,·,·,·,·,·
CC(C)NC(=O)C1(C)CSCC(=O)N1Cc1ccco1 (stereo not drawn),·,–,·,–,·,·,·,·,·,·
CCCCc1ccc(S(=O)(=O)NC2CCS(=O)(=O)C2)cc1 (stereo not drawn),–,–,–,–,–,·,·,·,·,·
Cc1cccc(/N=C/c2c(O)ccc3oc4c(c23)CCCC4)n1,–,–,–,–,–,·,·,·,·,·
OC(c1ccc(OCc2ccccc2)cc1)c1nnc(-c2ccccc2)o1 (stereo not drawn),–,–,–,–,50,–,–,56,–,–
O=C(Cc1ccccc1)N/N=C/c1cccs1,–,–,–,–,–,·,·,·,·,·
SMILES,SENP7 inh,SENP8 block-1,SENP8 block-2,SENP1 FRET inh,SENP6 block,SENP8 confirm,SENP6 confirm,SENP7 confirm,Casp3 SENP sel,Luc interf
O=C(Nc1cccc(F)c1)N1CCc2nc(NCc3cccc(Oc4ccccc4)c3)ncc2C1,·,–,·,–,·,·,·,·,·,·
O=C(/C=C/c1cccs1)c1ccc(N2CCOCC2)cc1,87,–,72,–,84,–,82,93,–,–
COc1ccc(NC(=O)c2ccccn2)cc1,91.2,–,80.6,–,93.8,84.8,85.7,98.4,94.7,85.2
Cc1ccc(-c2cc(C(=O)N/N=C/c3ccccc3O)n[nH]2)o1,52,–,–,–,67,–,–,86,53,–
COc1ccc(-c2cc3ccc(O)cc3oc2=O)cc1OC,100,–,95,–,99,99,100,103,99,96
Cc1occc1C(=O)N/N=C/c1ccc(Br)s1,88,–,81,–,88,–,78,95,89,53
COc1cc(NC(=O)c2cc3ccccc3o2)c(OC)cc1Cl,–,–,–,–,–,·,·,·,·,·
CCN(CC)CC1CN(N=Cc2ccc([N+](=O)[O-])o2)C(=O)O1 (stereo not drawn),·,–,·,–,·,·,·,·,·,·
N[C@@H](Cc1ccc(O)c(O)c1)C(=O)O,·,–,·,–,·,·,·,·,·,·
CCN(CC(=O)Nc1ccc(NC(C)=O)cc1)C(=O)C1(c2ccc(Cl)cc2)CCC1,·,–,·,–,·,·,·,·,·,·
Cc1ccc(NC(=O)c2cc3ccccc3o2)nc1,65,–,–,–,63,58,58,87,74,67
CC(=O)c1ccc(NC(=O)Oc2ccccc2)cc1,–,–,–,–,–,·,·,·,·,·
Cc1ccccc1-c1noc(-c2ccccc2C(=O)N2CCCC2)n1,–,–,–,–,–,·,·,·,·,·
COc1ccc(-c2nnc(SCC(=O)c3cccs3)o2)cc1,56,–,–,–,–,–,–,83,55,–
COc1ccc(-c2cc(=Nc3ccc(C(=O)O)cc3)c3cc(C)ccc3o2)cc1,89,–,79,–,66,–,81,93,84,64
COc1cccc(C(=O)Nc2ccc3c(c2)OCO3)c1OC,–,–,–,–,55,–,–,73,73,54
Oc1cc(O)cc(/C=C/c2ccc(O)c(O)c2)c1,–,–,–,–,65,63,71,83,63,73
Cc1ccc(NC(=O)Nc2cccc(F)c2)nc1,52.6,–,–,–,51.9,–,–,–,–,–
O=C1c2ccccc2C(=O)C1c1ccc(O)cc1,–,–,–,–,–,·,·,·,·,·
COc1ccc(NC(=O)N2CCc3ccccc32)cc1,95.9,–,86.3,–,95.5,92.8,93.1,99.1,94.3,91.3
Cc1oc(-c2ccc3c(c2)OCCO3)cc1C(=O)NCC(=O)O,–,–,81,–,81,–,93,98,81,91
C/C(=N\NC(=O)c1ccccc1O)C1C(=O)c2ccccc2C1=O,87,–,93,–,94,98,98,102,89,74
